According to ChEMBL document CHEMBL1152321, “Recent advances in the chemistry and biology of new generation taxoids” (J Nat Prod, 2009):
The source made the active and inactive calls. The calls are words filed in the database; no cut-off is given here.

What was measured:
[1] = Cytotoxicity against P-glycoprotein deficient wild type human LCC-6 cells after 72 hrs; format: functional, cell-based; details: LCC-6, 72 h
[2] = Resistance factor, ratio of IC50 for human LCC-6 cells expressing P-glycoprotein to IC50 for P-glycoprotein deficient wild type human LCC-6 cells; format: functional; parameters: reference not given here
A2780 [3] = assay: Resistance factor, […] harboring point mutation in beta-tubulin; format: functional
MCF7 [4] = assay: Resistance factor, ratio of IC50 for P-glycoprotein deficient wild type human MCF7 cells to IC50 for multidrug-resistant human NCI/ADR cells; format: functional
DLD-1 [5] = assay: Antitumor activity against human DLD1 cells expressing P-glycoprotein xenografted in SCID mouse assessed as no palpable tumors at 20 mg/kg, iv administered on day 5, 8, 11 post tumor implantation measured on day 167; format: functional, organism-based; parameters: dose 20 mg/kg
Outline: (§1)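 SCID mice carrying subcutaneous Pgp+ DLD-1 human colon tumours were dosed i.v. q3d×3 on days 5, 8 and 11 after implant, in Tween/EtOH vehicle, with vehicle and untreated control groups. Growth delay was compared with controls by Cox-Mantel test. Cures were mice with no palpable tumour on day 167. Toxicity was counted as death or more than 20% body-weight loss.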

DLD-1 [6] = assay: Antitumor activity against human DLD1 cells expressing P-glycoprotein xenografted in SCID mouse assessed as tumor growth delay at 10 mg/kg, iv administered on day 5, 8, 11 post tumor implantation; format: functional; outline: as §1
DLD-1 [7] = assay: Antitumor activity against human DLD1 cells expressing P-glycoprotein xenografted in SCID mouse assessed as tumor growth delay at 20 mg/kg, iv administered on day 5, 8, 11 post tumor implantation; format: functional; outline: as §1
DLD-1 [8] = assay: Antitumor activity against human DLD1 cells expressing P-glycoprotein xenografted in SCID mouse assessed as tumor growth delay at 40 mg/kg, iv administered on day 5, 8, 11 post tumor implantation; format: functional; outline: as §1
[9] = Cytotoxicity against human primary pancreatic ductal cells up to 10 uM; format: cell-based
DLD-1 [10] = assay: Antitumor activity against human DLD1 cells expressing P-glycoprotein xenografted in SCID mouse assessed as no palpable tumors at 10 mg/kg, iv administered on day 5, 8, 11 post tumor implantation measured on day 167; format: functional, organism-based; parameters: dose 10 mg/kg; outline: as §1
Mus musculus [11] = organism: Mus musculus; assay: Toxicity in SCID mouse assessed as decrease in body weight after day 15 to day 20; format: organism-based; parameters: scale not given: the % may be the effect or the level left; details: in vivo
[12] = Cytotoxicity against human paclitaxel and cyclosporine-resistant A2780TC3 cells overexpressing class 3 beta-tubulin after 72 hrs; format: functional, cell-based; details: A2780TC3, 72 h
NCI-H460 = assay: Cytotoxicity against human H460 cells after 72 hrs; format: functional, cell-based; details: NCI-H460, 72 h
A2780 [13] = assay: Cytotoxicity against human cisplatin-resistant A2780 cells after 72 hrs; format: functional, cell-based; details: A2780, 72 h
A2780 [14] = assay: Cytotoxicity against human topotecan-resistant A2780 cells after 72 hrs; format: functional, cell-based; details: A2780, 72 h
PANC-1 = assay: Cytotoxicity against human PANC1 cells expressing mdr1, mrp1, mrp2, lrp genes after 72 hrs; format: functional, cell-based; details: PANC-1, 72 h
Mus musculus [15] = assay: Toxicity in SCID mouse xenografted with human DLD1 cells assessed as decrease in body weight at 20 mg/kg, iv administered on day 5, 8, 11 post tumor implantation; format: organism-based, DLD-1; parameters: dose 20 mg/kg, route intravenous; details: in vivo
A2780 [16] = assay: Cytotoxicity against human wild type A2780 cells after 72 hrs; format: functional, cell-based; details: A2780, 72 h
[17] = Cytotoxicity against human LCC-6 cells expressing P-glycoprotein after 72 hrs; format: functional, cell-based; details: LCC-6, 72 h
[18] = Induction of tubulin polymerization at 10 uM in absence of GTP
[19] = Induction of tubulin polymerization at 10 uM in presence of Ca2+
[20] = Cytotoxicity against multidrug-resistant human NCI/ADR cells after 72 hrs; format: functional, cell-based; details: NCI/ADR-RES
MCF7 [21] = assay: Cytotoxicity against P-glycoprotein deficient wild type human MCF7 cells after 72 hrs; format: functional, cell-based; details: MCF7, 72 h
HT-29 = assay: Cytotoxicity against human HT-29 cells after 72 hrs; format: functional, cell-based; details: HT-29, 72 h
[22] = Cytotoxicity against human paclitaxel and cyclosporine-resistant A2780TC1 cells overexpressing class 3 beta-tubulin after 72 hrs; format: functional, cell-based; details: A2780TC1, 72 h
[23] = Activity ratio of compound IC50 to paclitaxel IC50 for paclitaxel and cyclosporine-resistant human A2780TC3 cells overexpressing class 3 beta-tubulin; format: functional
A2780 [24] = assay: Resistance factor, ratio of IC50 for paclitaxel and cyclosporine-resistant human A2780TC3 cells overexpressing class 3 beta-tubulin to IC50 for wild type human A2780 cells; format: functional
[25] = Cytotoxicity against human A2780/ADR cells after 72 hrs; format: functional, cell-based

Row | SMILES | IC50 [1] [nM] | Activity (DLD-1 [5]) | Activity (DLD-1 [7]) [days] | IC50 [12] [nM] | IC50 (A2780 [13]) [nM] | IC50 (A2780 [14]) [nM] | IC50 (A2780 [16]) [nM] | IC50 [17] [nM] | IC50 [22] [nM] | Ratio IC50 [23] | Ratio IC50 (A2780 [24]) | IC50 [25] [nM] | further results
1 | CCC(=O)O[C@H]1C(=O)[C@@]2(C)[C@H]([C@H](OC(=O)c3cccc(OC)c3)[C@]3(O)C[C@H](OC(=O)[C@H](O)[C@H](C=C(C)C)NC(=O)OC(C)(C)C)C(C)=C1C3(C)C)[C@]1(OC(C)=O)CO[C@@H]1C[C@@H]2O | 1 | – | – | – | – | – | – | – | – | – | – | – | Ratio [2]: 0.9; Ratio (A2780 [3]): 5.1; Ratio (MCF7 [4]): 0.92
2 | CC(=O)O[C@@]12CO[C@@H]1C[C@H](O)[C@@]1(C)C(=O)[C@H](OC(=O)C3CC3)C3=C(C)[C@@H](OC(=O)[C@H](O)[C@H](C=C(C)C)NC(=O)OC(C)(C)C)C[C@@](O)([C@@H](OC(=O)c4ccccc4)[C@H]21)C3(C)C | – | Active | >150 | – | – | – | – | – | – | – | – | – | Activity (DLD-1 [6]): 37 days; Activity (DLD-1 [8]): >150 days; Activity [9]: Not Active; Activity (DLD-1 [10]): inactive; Activity (Mus musculus [11]): 3%
3 | CC(=O)O[C@H]1C(=O)[C@@]2(C)[C@H]([C@H](OC(=O)c3ccccc3)[C@]3(O)C[C@H](OC(=O)[C@H](O)[C@@H](NC(=O)c4ccccc4)c4ccccc4)C(C)=C1C3(C)C)[C@]1(OC(C)=O)CO[C@@H]1C[C@@H]2O [PACLITAXEL] | 2.45 | inactive | 8 | 17800 | 2.2 | 7.2 | 1.7 | 110 | – | – | – | – | IC50 (NCI-H460): 4.9 nM; IC50 (PANC-1): 25.7 nM; Activity (Mus musculus [15]): Non-toxic
4 | CC(=O)O[C@H]1C(=O)[C@@]2(C)[C@H]([C@H](OC(=O)c3ccccc3)[C@]3(O)[C@H]4OCC/C=C/c5ccccc5C(=O)N[C@@H](c5ccccc5)[C@@H](O)C(=O)O[C@@H]4C(C)=C1C3(C)C)[C@]1(OC(C)=O)CO[C@@H]1C[C@@H]2O | 2.09 | – | – | – | – | – | 31 | 129 | – | – | – | – | inhibition [18]: Active; inhibition [19]: Active; IC50 [20]: 183 nM; IC50 (MCF7 [21]): 3.49 nM; IC50 (HT-29): 17 nM
5 | CC(=O)O[C@@]1(C2/C(C)=C(/O)C(=O)C3=C(C)[C@@H](OC(=O)[C@H](O)[C@H](CC(C)C)NC(=O)OC(C)(C)C)C[C@@](O)([C@H]2OC(=O)c2ccccc2)C3(C)C)CO[C@@H]1CCO (stereo partly specified) | – | – | – | 2240 | 16.8 | 27.5 | 17.4 | – | 2060 | 8 | 129 | 2620 | –
6 | CC(=O)O[C@@]1([C@@H]2/C(C)=C(/O)C(=O)C3=C(C)[C@@H](OC(=O)[C@H](O)[C@H](CC(C)C)NC(=O)OC(C)(C)C)C[C@@](O)([C@H]2OC(=O)c2cccc(F)c2)C3(C)C)CO[C@H]1CCO | – | – | – | 460 | 11.8 | 12.8 | 11.1 | – | 1500 | 39 | 41 | 3730 | –
